Assay results taken from ChEMBL document CHEMBL5036326, “Development of Covalent, Clickable Probes for Adenosine A1 and A3 Receptors” (J Med Chem, 2021).
The source made the active and inactive calls. The calls are words filed in the database; no cut-off is given here.

Experiments:
Adenosine receptor A2b = target: T1, Adenosine receptor A2b (Homo sapiens, UniProt P29275); assay: (§1) Antagonist activity at human adenosine A2B receptor expressed in Flp-In-CHO cell membrane assessed as inhibition of NECA-induced cAMP accumulation in presence of forskolin measured after 40 mins by alpha screen LANCE assay; format: functional
T1 sequence (P29275 whole entry): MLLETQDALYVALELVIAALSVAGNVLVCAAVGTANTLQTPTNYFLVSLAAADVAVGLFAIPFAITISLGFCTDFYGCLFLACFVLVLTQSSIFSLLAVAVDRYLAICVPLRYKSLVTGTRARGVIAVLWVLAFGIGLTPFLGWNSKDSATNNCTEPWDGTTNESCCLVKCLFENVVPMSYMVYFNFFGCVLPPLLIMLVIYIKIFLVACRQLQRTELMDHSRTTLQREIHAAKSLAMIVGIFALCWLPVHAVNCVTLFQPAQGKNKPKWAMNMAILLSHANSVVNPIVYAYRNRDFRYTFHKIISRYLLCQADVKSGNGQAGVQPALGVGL
How it was run: (§2)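 A2BR-FlpInCHO cells seeded at 30000 cells/well and incubated overnight at 37 °C. Antagonists tested against a submaximal (EC80) NECA concentration; NECA curves run alongside. cAMP response normalized to buffer (0%) and 3 μM forskolin (100%). Affinity derived by fitting NECA–antagonist interaction data to a competitive model. Duplicates, ≥3 experiments.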

[1] = target: T2, Adenosine receptor A2b (Homo sapiens) (UniProt P29275); assay: as §1; format: functional; settings: filed as antagonist; how it was run: as §2
T2 sequence (whole entry): T1 sequence (P29275 whole entry)

Adenosine receptor A1 [2] = target: T3, Adenosine receptor A1 (Homo sapiens, UniProt P30542); assay: Antagonist activity at human adenosine A1 receptor expressed in Flp-In-CHO cell membrane assessed as inhibition of NECA-induced cAMP accumulation in presence of forskolin measured after 40 mins by alpha screen LANCE assay; format: functional, cell membranes
T3 sequence (P30542 whole entry): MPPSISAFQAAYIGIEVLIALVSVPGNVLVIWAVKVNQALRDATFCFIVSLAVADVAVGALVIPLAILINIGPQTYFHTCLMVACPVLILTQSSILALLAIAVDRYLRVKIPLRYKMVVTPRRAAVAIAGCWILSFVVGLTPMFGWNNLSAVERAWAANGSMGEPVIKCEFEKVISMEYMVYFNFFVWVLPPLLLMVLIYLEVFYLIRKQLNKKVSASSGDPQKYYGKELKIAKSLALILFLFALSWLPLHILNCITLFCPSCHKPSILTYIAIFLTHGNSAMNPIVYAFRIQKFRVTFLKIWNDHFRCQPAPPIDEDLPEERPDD

Adenosine receptor A1 [3] = target: T3, Adenosine receptor A1; assay: Antagonist activity at human adenosine A1 receptor expressed in Flp-In-CHO cell membrane assessed as inhibition of forskolin-stimulated cAMP accumulation preincubated for 5 min followed by forskolin stimulation and further incubated for 30 mins in presence of NECA by alphascreen LANCE assay
Adenosine receptor A1 [4] = target: T3, Adenosine receptor A1; assay: Displacement of [3H] DPCPX from human A1 adenosine receptor expressed in Flp-In-CHO cell membrane incubated for 4 hrs by microbeta scintillation counting method; format: cell membranes
[5] = target: T4, Adenosine receptor A1 (Homo sapiens) (UniProt P30542); settings: Flp-In-CHO, Membrane, filed as antagonist, time 40.0 min
T4 sequence (whole entry): T3 sequence (P30542 whole entry)

[6] = target: T4, Adenosine receptor A1 (Homo sapiens); settings: Flp-In-CHO, Membrane, filed as antagonist, time 40.0 min; remark: listed apart in the source
[7] = target: T5, Adenosine receptor A3 (Homo sapiens) (UniProt P0DMS8); settings: Flp-In-CHO, Membrane, filed as antagonist, time 40.0 min
T5 sequence (whole entry): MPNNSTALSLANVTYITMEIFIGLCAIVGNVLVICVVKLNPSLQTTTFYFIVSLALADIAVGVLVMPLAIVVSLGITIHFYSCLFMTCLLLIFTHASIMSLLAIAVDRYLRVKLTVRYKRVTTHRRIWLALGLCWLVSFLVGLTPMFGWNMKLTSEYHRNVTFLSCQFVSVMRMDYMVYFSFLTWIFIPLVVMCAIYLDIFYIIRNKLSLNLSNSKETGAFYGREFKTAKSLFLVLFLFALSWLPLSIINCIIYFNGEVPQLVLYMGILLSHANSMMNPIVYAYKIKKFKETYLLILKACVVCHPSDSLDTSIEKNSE

Adenosine receptor A2a [8] = target: T6, Adenosine receptor A2a (Homo sapiens, UniProt P29274); assay: Antagonist activity at human adenosine A2A receptor expressed in Flp-In-CHO cell membrane assessed as inhibition of NECA-induced cAMP accumulation in presence of forskolin measured after 40 mins by alpha screen LANCE assay; format: functional, cell membranes
Adenosine receptor A3 = target: T7, Adenosine receptor A3 (Homo sapiens, UniProt P0DMS8); assay: Antagonist activity at human adenosine A3 receptor expressed in Flp-In-CHO cell membrane assessed as inhibition of NECA-induced cAMP accumulation in presence of forskolin measured after 40 mins by alpha screen LANCE assay; format: functional, cell membranes
T7 sequence (P0DMS8 whole entry): T5 sequence (whole entry)

Adenosine receptor A1 [9] = target: T3, Adenosine receptor A1; assay: Displacement of [3H] DPCPX from human adenosine A1 receptor expressed in Flp-In-CHO cell membrane incubated for 3 hrs followed by compound washout and further incubated for 4 hrs with radioligand by microbeta scintillation counting method; format: cell membranes
Adenosine receptor A2a [10] = target: T6, Adenosine receptor A2a; settings: Flp-In-CHO, Membrane, filed as antagonist, time 40.0 min
[11] = target: T5, Adenosine receptor A3 (Homo sapiens); assay: Inhibition of CA200645 binding to NanoLuc-fused human Adenosine A3 receptor expressed in HEK293-A cells using furimazine as substrate preincubated for 3 hrs followed by ligand washout and further incubated for 60 mins with CA200645 by NanoBRET assay; format: cell-based
How it was run: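 HEK293A cells transiently transfected (PEI) with N-terminal Nluc-A3R cDNA, assayed 48 h post-transfection. Cells incubated with competing ligands for 3 h in binding buffer, then washed 6 × 20 min. 5 nM CA200645 added for 60 min at room temperature, then 10 μM furimazine (final). BRET read as 610/460 nm emission ratio at 25 °C. Nonspecific binding defined with 1 μM MRS1220.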

[12] = target: T4, Adenosine receptor A1 (Homo sapiens); assay: Displacement of [3H] DPCPX from human A1 adenosine receptor expressed in Flp-In-CHO cell membrane at 1 uM incubated for 4 hrs by microbeta scintillation counting method; format: cell membranes; settings: filed as antagonist
How it was run: (§3)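 Membranes (15 μg) from hA1R-FlpInCHO cells incubated with competing ligand and about 1 nM [3H]DPCPX for 4 h at 25 °C. Binding buffer: HEPES, glucose, salts, 1 unit/mL ADA, pH 7.4. Filtration, ice-cold 0.9% NaCl washes, then β-counting. Nonspecific binding defined with 1 μM SLV320. Specific binding normalized to binding without competitor.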

[13] = target: T4, Adenosine receptor A1 (Homo sapiens); assay: Displacement of [3H] DPCPX from human A1 adenosine receptor expressed in Flp-In-CHO cell membrane at 10 uM incubated for 4 hrs by microbeta scintillation counting method; format: cell membranes; how it was run: as §3
[14] = Solubility of the compound at 10 uM; format: physicochemical

T6 sequence (P29274 whole entry): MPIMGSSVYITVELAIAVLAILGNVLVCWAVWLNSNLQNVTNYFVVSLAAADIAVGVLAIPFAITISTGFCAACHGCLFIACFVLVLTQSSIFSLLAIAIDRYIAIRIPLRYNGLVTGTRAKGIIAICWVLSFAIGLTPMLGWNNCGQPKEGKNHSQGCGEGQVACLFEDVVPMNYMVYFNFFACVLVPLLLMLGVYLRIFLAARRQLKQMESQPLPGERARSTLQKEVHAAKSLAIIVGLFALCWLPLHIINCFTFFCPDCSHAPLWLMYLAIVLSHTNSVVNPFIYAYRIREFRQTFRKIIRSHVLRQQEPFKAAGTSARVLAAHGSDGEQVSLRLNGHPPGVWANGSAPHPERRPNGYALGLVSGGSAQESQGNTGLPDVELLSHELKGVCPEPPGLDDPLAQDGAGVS

Compound | Ki (Adenosine receptor A2b) | Ki (Adenosine receptor A1 [2]) | Ki (Adenosine receptor A1 [3]) | Ki (Adenosine receptor A1 [4]) | pKb [6] | Ki (Adenosine receptor A2a [8]) | Ki (Adenosine receptor A3) | Ki (Adenosine receptor A1 [9]) | further results
CCCn1c(=O)[nH]c2nc(-c3ccc(S(=O)(=O)N4CCN(c5ccc(Cl)cc5)CC4)cc3)[nH]c2c1=O | 0.0013 µM | – | – | – | – | – | – | – | pKb [1]: 8.87
O[C@H]1CC[C@H](Nc2nc(-c3ccccc3)nc3[nH]ccc23)CC1 | – | 0.0004 µM | 0.0005 µM | 0.0006 µM | 9.27 | – | – | – | pKb [5]: 9.44
CCCCn1c(=O)c2nc(C34CCC(C(=O)NCCOCCOCCN=[N+]=[N-])(CC3)CC4)[nH]c2n(CCCNC(=O)c2ccc(S(=O)(=O)F)cc2)c1=O | 0.0229 µM | 0.0035 µM | 0.0014 µM | 0.0061 µM | 8.86 | 0.0316 µM | 0.0398 µM | 0.01 µM | pKb [7]: 7.4; pKb [1]: 7.64; pKb [5]: 8.45; pKb (Adenosine receptor A2a [10]): 7.5
CCCCn1c(=O)c2nc(C34CCC(C(=O)OC)(CC3)CC4)[nH]c2n(CCCNC(=O)c2ccc(S(=O)(=O)F)cc2)c1=O | – | – | 0.0171 µM | 0.0173 µM | 7.77 | – | – | 0.0893 µM | inhibition ([11]; filed as antagonist): Active
CCCCn1c(=O)c2nc(C34CCC(C(=O)NCCCN=[N+]=[N-])(CC3)CC4)[nH]c2n(CCCNC(=O)c2ccc(S(=O)(=O)O)cc2)c1=O | – | – | 0.0875 µM | 0.605 µM | 7.06 | – | – | – | inhibition [11]: inactive
CCCCn1c(=O)c2nc(C34CCC(C(=O)OC)(CC3)CC4)[nH]c2n(CCCNC(=O)c2ccc(S(=O)(=O)O)cc2)c1=O | – | – | 0.092 µM | 0.179 µM | 7.04 | – | – | – | inhibition [11]: inactive
CCCCn1c(=O)c2nc(C34CCC(C(=O)NCCCN=[N+]=[N-])(CC3)CC4)[nH]c2n(CCCNC(=O)c2ccc(S(=O)(=O)F)cc2)c1=O | 0.0794 µM | – | – | – | – | 0.038 µM | 0.0042 µM | – | inhibition ([11]; filed as antagonist): Active
C#CCCCCNC(=O)C12CCC(c3nc4c(=O)n(CCCC)c(=O)n(CCCNC(=O)c5ccc(S(=O)(=O)F)cc5)c4[nH]3)(CC1)CC2 | 0.0354 µM | 0.0039 µM | 0.0006 µM | 0.0016 µM | – | – | 0.0437 µM | 0.0093 µM | inhibition ([11]; filed as antagonist): Active
CCCCn1c(=O)c2nc(C3CCCCC3)[nH]c2n(CCCNC(=O)c2ccc(S(=O)(=O)F)cc2)c1=O | – | – | 0.026 µM | 0.0121 µM | 7.59 | – | – | – | Activity [12]: Active; Activity [13]: inactive; solubility [14]: Insoluble
CCCCn1c(=O)c2nc(C34CCC(C(=O)NCCCCN=[N+]=[N-])(CC3)CC4)[nH]c2n(CCCNC(=O)c2ccc(S(=O)(=O)F)cc2)c1=O | 0.0263 µM | – | – | – | – | 0.166 µM | 0.0049 µM | – | –
CCCn1c(=O)c2nc(C34CCC(C(=O)NCCCN=[N+]=[N-])(CC3)CC4)[nH]c2n(CCCNC(=O)c2ccc(S(=O)(=O)F)cc2)c1=O | 0.0178 µM | 0.0028 µM | 0.0006 µM | 0.0035 µM | 9.19 | 0.0263 µM | 0.011 µM | 0.0078 µM | pKb [7]: 7.96; pKb [1]: 7.75; pKb [5]: 8.56; pKb (Adenosine receptor A2a [10]): 7.58
C#CCNC(=O)C12CCC(c3nc4c(=O)n(CCCC)c(=O)n(CCCNC(=O)c5ccc(S(=O)(=O)F)cc5)c4[nH]3)(CC1)CC2 | – | 0.0309 µM | 0.585 µM | 0.0261 µM | 6.23 | – | 0.0468 µM | 0.0388 µM | pKb [7]: 7.33; inhibition ([11]; filed as antagonist): Active; pKb [5]: 7.51
CCCCn1c(=O)c2nc(C34CCC(C(=O)NCCCCCCCCN=[N+]=[N-])(CC3)CC4)[nH]c2n(CCCNC(=O)c2ccc(S(=O)(=O)F)cc2)c1=O | 0.0067 µM | 0.0102 µM | 0.0024 µM | 0.0037 µM | – | – | – | 0.0161 µM | –
CCCCn1c(=O)c2nc(C34CCC(C(=O)NCCOCCOCCOCCN=[N+]=[N-])(CC3)CC4)[nH]c2n(CCCNC(=O)c2ccc(S(=O)(=O)F)cc2)c1=O | 0.0955 µM | – | – | – | – | 0.0363 µM | 0.0083 µM | – | –
